Measurements: ChEMBL document CHEMBL2417398, “Synthesis, antileishmanial activity and structure-activity relationship of 1-N-X-phenyl-3-N'-Y-phenyl-benzamidines” (Eur J Med Chem, 2013)

Experiments:
Leishmania amazonensis = assay: Antileishmanial activity against Leishmania amazonensis MHOM/BR/77/LTB0016 promastigotes after 24 hrs by cell counting; format: functional, organism-based
In short: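 L. amazonensis MHOM/BR/77/LTB0016 promastigotes grown at 25 °C in LIT medium with 10% (v/v) heat-inactivated FCS, harvested in late log phase and set to 4 x 10^6 /mL. Drugs in DMSO (up to 1.6% v/v) at 160 to 5 μg/mL for 24 h. Surviving parasites counted in a Neubauer chamber. Inhibition taken against DMSO and untreated controls. IC50 from linear regression of % inhibition versus log concentration.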

Leishmania chagasi = assay: Antileishmanial activity against Leishmania chagasi promastigotes after 24 hrs by cell counting; format: functional, organism-based
In short: (§1)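 Promastigotes given drugs in DMSO (at most 1.6% v/v) over 160 to 5 μg/mL for 24 h. Remaining parasites counted in a Neubauer chamber and % inhibition set against DMSO-only and parasite-only controls. IC50 derived by linear regression of % inhibition against log drug concentration.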

Leishmania braziliensis = assay: Antileishmanial activity against Leishmania braziliensis promastigotes after 24 hrs by cell counting; format: functional, organism-based; in short: as §1
[1] = Cytotoxicity against macrophages (unknown origin) at 320 ug/ml; format: cell-based; conditions: macrophage
[2] = Leishmania amazonensis, MHOM/BR/77/LTB0016, 24 h

SMILES	logIC50 (Leishmania amazonensis; [2])	other results
COc1ccc(/C(=N/c2ccccc2)Nc2cccc(Cl)c2)cc1	1.11	
COc1ccc(/C(=N/c2ccccc2)Nc2ccc(F)cc2)cc1	1.43	
COc1ccc(/C(=N/c2ccccc2)Nc2cccc(F)c2)cc1	1.62	
COc1ccc(/C(=N/c2ccccc2)Nc2ccc(Br)cc2)cc1	1.34	
COc1ccc(/C(=N/c2ccccc2)Nc2cccc(OC)c2)cc1	1.68	
COc1ccc(/C(=N/c2ccccc2)Nc2ccc([N+](=O)[O-])cc2)cc1	1.22	
COc1ccc(/C(=N/c2ccccc2)Nc2cccc([N+](=O)[O-])c2)cc1	2.59	
COc1ccc(/C(=N/c2ccccc2)Nc2ccc(O)cc2)cc1	2.51	
COc1ccc(/C(=N/c2ccccc2)Nc2cccc(O)c2)cc1	2.65	
COc1ccc(/C(=N/c2ccccc2)Nc2ccc(C)cc2)cc1	2.42	
COc1ccc(/C(=N/c2ccccc2)Nc2cccc(C)c2)cc1	2.42	
COc1ccc(/C(=N/c2ccccc2)Nc2ccc(S(N)(=O)=O)cc2)cc1	1.79	
COc1ccc(/C(=N/c2ccccc2)Nc2ccc(Cl)c([N+](=O)[O-])c2)cc1	1.1	
COc1ccc(/C(=N/c2ccccc2)Nc2ccccc2)cc1 [listing 1 of 2 here]	1.9	logIC50 (Leishmania chagasi; Leishmania chagasi, 24 h): 2.76; logIC50 (Leishmania braziliensis; Leishmania braziliensis, 24 h): 2.05
COc1ccc(/N=C(\Nc2ccccc2)c2ccc(OC)cc2)cc1 [listing 1 of 2 here]	1.82	logIC50 (Leishmania chagasi; Leishmania chagasi, 24 h): 2.04; logIC50 (Leishmania braziliensis; Leishmania braziliensis, 24 h): 1.42
COc1ccc(/N=C(\Nc2ccc(OC)cc2)c2ccccc2)cc1 [listing 1 of 2 here]	1.62	logIC50 (Leishmania chagasi; Leishmania chagasi, 24 h): > 3; logIC50 (Leishmania braziliensis; Leishmania braziliensis, 24 h): 2.13
COc1cccc(/C(=N/c2ccccc2)Nc2ccccc2)c1	2.56	
COc1ccc(/N=C(\Nc2ccccc2)c2ccccc2)cc1	2.8	
COc1ccc(/N=C(\Nc2ccccc2)c2cccc(OC)c2)cc1	2.57	
COc1ccc(/N=C(\Nc2ccccc2)c2ccc(OC)cc2)cc1 [listing 2 of 2 here]		logIC50 (Leishmania chagasi): 1.95; logIC50 (Leishmania braziliensis): 1.52; logIC50 (Leishmania amazonensis): 2.8; Activity [1]: 15%
COc1ccc(/N=C(\Nc2ccc(OC)cc2)c2ccccc2)cc1 [listing 2 of 2 here]		logIC50 (Leishmania chagasi): 2.25; logIC50 (Leishmania braziliensis): 2.25; logIC50 (Leishmania amazonensis): 2.24; Activity [1]: 100%
COc1ccc(/N=C(\Nc2ccc(OC)cc2)c2ccc(OC)cc2)cc1	> 3	
COc1ccc(/N=C(\Nc2ccccc2)c2ccc3c(c2)OCO3)cc1	1.6	
COc1ccc(/C(=N/c2ccccc2)Nc2ccc(Cl)cc2)cc1	1.9	
COc1ccc(/C(=N/c2ccccc2)Nc2ccccc2)cc1 [listing 2 of 2 here]		logIC50 (Leishmania chagasi): 1.91; logIC50 (Leishmania braziliensis): 1.9; logIC50 (Leishmania amazonensis): 1.85; Activity [1]: Non-toxic
N=C(N)c1ccc(OCCCCCOc2ccc(C(=N)N)cc2)cc1 [PENTAMIDINE]	1.05	logIC50 (Leishmania chagasi; Leishmania chagasi, 24 h): 1.76; logIC50 (Leishmania braziliensis; Leishmania braziliensis, 24 h): 1.36; Activity [1]: 100%
